Source: PubChem BioAssay
CHRM1 PAM = positive allosteric modulators of human M1 muscarinic receptor; P11229; CHO-K1 hM1, Fluo-8 calcium fluorescence, ACh EC20; 0% = ACh EC20, 100% = maximal ACh; hit rate 0.088% among 360,000; activation, % at 3 µM; in the data active means activation above about 19%, passing the limit was not always enough
Target sequence (P11229 whole entry, looked up): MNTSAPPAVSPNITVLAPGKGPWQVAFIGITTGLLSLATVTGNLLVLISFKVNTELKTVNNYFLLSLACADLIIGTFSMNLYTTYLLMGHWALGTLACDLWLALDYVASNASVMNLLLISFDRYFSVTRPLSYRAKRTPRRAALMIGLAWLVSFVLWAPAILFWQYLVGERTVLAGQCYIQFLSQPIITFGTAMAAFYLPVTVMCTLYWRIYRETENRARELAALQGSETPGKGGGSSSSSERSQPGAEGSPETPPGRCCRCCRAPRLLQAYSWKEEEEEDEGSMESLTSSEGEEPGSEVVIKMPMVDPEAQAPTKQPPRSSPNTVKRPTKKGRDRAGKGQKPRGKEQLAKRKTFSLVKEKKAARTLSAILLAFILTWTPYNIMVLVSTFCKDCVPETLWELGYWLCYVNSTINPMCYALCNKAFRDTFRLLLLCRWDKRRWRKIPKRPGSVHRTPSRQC
CHRM1 antagonist = human CHRM1 antagonism. CHO-K1 hM1, Fluo-8 calcium fluorescence, ACh EC80 antagonist. inhibition, % at 3 µM. hit rate 1.3% among 360,000. AID 588852;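 active means percent inhibition above its own plate's cutoff, namely the mean of that plate's compound wells plus 3 SD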;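 further: peak over basal fluorescence ratio during 140 s after agonist addition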
TAAR1 ag = agonists of human TAAR1; CHO RD-HGA16 TAAR1, Fluo-8 calcium fluorescence; vehicle wells 0%, saturating PEA agonist 100%; hit rate 0.99% among 360,000; activation, % at 3 µM;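 active means activation above the mean activation of all test compounds in the run plus 3 SD, cut at about 38% in these data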
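Benchmarks: low control DMSO, high control PEA (EC100); System: CHO RD-HGA16 cells carrying human TAAR1 plus Gα16; Detection: Fluo-8 fluorescence, 5 s baseline then 140 s kinetic read; Schedule: 17-24 h plating, Fluo-8 75 min 37 °C, 30 min RT; Read-out basis: % activation from peak over basal fluorescence ratio, DMSO-to-PEA scaled.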
TAAR1 antag = antagonists of human TAAR1; Q96RJ0; CHO RD-HGA16 TAAR1, Fluo-8 calcium fluorescence, antagonist; inhibition, % at 3 µM; hit rate 1.5% among 360,000; AID 624466;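 active means inhibition above a per-plate cutoff, the mean inhibition of test compounds on that plate plus 3 SD, cut at about 49% in these data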
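Test system – hTAAR1-expressing CHO RD-HGA16 cells, Gα16-coupled · Reagent – β-PEA at EC80 concentration, post-compound challenge · Compound dosing – 3 µM, single point · Timing – 140 s kinetic read after compound, 140 s after agonist · Detection – Fluo-8 intracellular calcium dye fluorescence, real-time kinetic reads · Control set – DMSO and EC80 PEA controls · Repeats – n of 1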
CHRM1 agonist = activates human CHRM1 receptor; CHO-K1 hM1, Fluo-8 calcium fluorescence, agonist mode; 0% DMSO, 100% acetylcholine EC100; hit rate 0.33% among 360,000; activation, % at 3 µM; AID 588814; P11229;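 active means activation above the run's mean compound activation plus 3 SD, cut at about 16% in these data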;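 further: peak over basal fluorescence ratio within a 140 s kinetic read after compound addition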
Hits are given with their value; – = inactive; · = no result shown; + = active, no number. This is a sample that favours compounds with a hit; in the whole collection about 3.4% have one here.

SMILES | CHRM1 PAM | CHRM1 antagonist | TAAR1 ag | TAAR1 antag | CHRM1 agonist
COc1ccc(/C=C(/NC(=O)c2ccco2)C(=O)N2CCOCC2)cc1 | – | – | – | – | –
COC(=O)[C@]12CCCCC=C1N(Cc1ccc(Cl)cc1Cl)C(=O)[C@H](CC(=O)N1CCCC1)C2 | · | · | – | – | ·
C=CCNc1nc(-c2sc(NC(=O)C(C)(C)C)nc2C)c(-n2cc(-c3ccccc3)nn2)s1 | · | · | – | 61 | ·
O=[N+]([O-])c1cccnc1N1CCC(c2cc(-c3cccc(C(F)(F)F)c3)n[nH]2)CC1 | – | 22.3 | – | – | –
Oc1ccc(CCNc2ncnc3ccc(Cl)cc23)cc1 | – | – | – | 51 | –
O=C(CCSCCC(=O)NN=Cc1ccccc1O)NN=Cc1ccccc1O | – | – | 44 | – | –
COc1ccc(NC(C)=O)cc1NS(=O)(=O)c1ccc2c(c1)OCCO2 | – | – | – | – | –
Cc1cccc(C)c1NC(=O)C1(C)CSCC(=O)N1Cc1cccs1 (stereo unspecified) | · | · | – | – | ·
O=C(CSc1c2c(nc3ccc(Cl)cc13)CCCC2)NCCCN1CCOCC1 | – | 98 | – | – | –
COc1cccc(Nc2nc(C(N)C(C)C)cs2)n1 (stereo unspecified) | – | – | – | – | –
Cc1ccc(OCC(=O)Nc2ccc3c(c2)nc(CCN2CCN(c4ccccn4)CC2)n3C)cc1 | – | 62 | – | – | –
OC(c1ccccc1)(c1ccccc1)C1CCN(CCCOc2ccc3c(c2)CCCC3)CC1 | · | · | 42 | – | ·
O=C(CSc1cn(Cc2cccc(F)c2)c2ccccc12)NCc1ccc(F)cc1 | – | 31.0 | – | – | –
COc1ccc(N2CCN(c3ncnc4c3cnn4-c3ccc(C)cc3C)CC2)cc1 | – | – | – | – | –
CCOC(=O)C1=C(COC(=O)/C=C/c2ccc(F)cc2)NC(=O)NC1C (stereo unspecified) | – | – | – | 55 | –
O=C(NCCCN1CCCC1=O)c1cc(-c2ccc(F)cc2)nc2ccccc12 | – | – | – | – | –
CCOC(=O)c1nonc1NC(C)=O | – | – | – | – | –
CN(C)CCNC(=O)c1ccc(COc2ccc(Cl)cc2Cl)cc1 | – | 31 | – | – | –
Cc1ccccc1CN1[C@@H](CC(C)C)COc2cc(Br)ccc2S1(=O)=O | · | · | – | – | ·
N#C/C(=C\c1ccc(N2CCOCC2)o1)c1ccccc1 | – | – | – | – | –
O=S(=O)(CS(=O)(=O)c1ccccc1Br)c1ccccc1Br | · | · | – | – | ·
CC(C)N(CCNCC(O)COc1ccc(C(C)(C)c2ccccc2)cc1)C(C)C (stereo unspecified) | – | 34 | – | – | –
O=C(Nc1cccc([N+](=O)[O-])c1)c1ccccc1 | – | – | – | – | –
OC(C#CCCN1CCCCC1)(c1ccccc1)c1ccccc1 | – | 99.2 | – | – | –
COc1cc(/C=C(\C#N)C(=O)c2c[nH]c3ccccc23)cc(OC)c1O | – | – | 41 | – | 23
SMILES | CHRM1 PAM | CHRM1 antagonist | TAAR1 ag | TAAR1 antag | CHRM1 agonist
O=C(Nc1nnc(-c2ccccc2)o1)c1nc2ccccc2s1 | – | – | 154 | – | 66
Cc1cc(NC(=O)NC(=O)c2ccccc2NC(=O)C(C)N)ccc1Oc1ncc(Br)cn1 (stereo unspecified) | – | – | 43 | – | –
NC(Cc1ccccc1)c1csc(Nc2ccc(C(F)(F)F)cn2)n1 (stereo unspecified) | – | – | 41 | – | –
COc1ccc(OC2C(=O)N(Cc3ccc(F)cc3)C2c2ccc(OC)c(OC)c2)cc1 (stereo unspecified) | – | – | – | – | –
CC(=O)OCC(=O)NCC1CCN(C(=O)C(=O)c2cc3ccccc3o2)CC1 | · | · | – | – | ·
C=CCN1C=C(C(=O)OCC)C(=O)CC1 | · | · | – | – | ·
CN(C)c1ccc(NC(=O)N2CCOCC2)cc1 | 30.3 | – | – | – | –
CC(C)[C@H](NC(=O)c1cccc(S(=O)(=O)N2CCOCC2)c1)C(=O)OCC(=O)Nc1cccc(Br)c1 | – | – | – | – | 19
COc1ccc(C(=O)CSc2nnc(CN3CCCCC3)n2-c2ccc(Cl)cc2)cc1OC | – | – | 43.7 | – | –
S=C1NCN(CC2CC2)CN1 | · | · | – | – | ·
N#CC1=C(N)Oc2cc(O)c(Cl)cc2C1c1cccnc1 (stereo unspecified) | – | – | – | – | –
O=C(CCCN1C(=O)/C(=C\c2cccs2)SC1=S)Nc1ccccn1 | – | – | – | – | –
CC(C(=O)OCC(=O)c1c(N)n(C)c(=O)n(C)c1=O)N1C(=O)c2ccccc2C1=O (stereo unspecified) | – | – | – | – | –
COc1ccc(NC(=O)c2ccccc2)c([N+](=O)[O-])c1 | – | – | – | – | –
O=C(N[C@@H](Cc1cccnc1)C(=O)N1CCC[C@H]1C(=O)NCCc1ccccc1Cl)c1ccco1 | · | · | – | – | ·
COc1cccc(-c2csc(N3CCN(C(=O)Nc4ccccc4OC)CC3)n2)c1 | – | – | – | – | –
CSC(=Cc1ccc(C(=O)c2ccc(C)cc2)n1C)S(C)=O (stereo unspecified) | · | · | – | – | ·
NC(=O)c1c(NC(=O)CN2CCOCC2)sc2c1CCC2 | 25 | – | – | – | 18
Cc1nc2ccccn2c1-c1csc(Nc2cccc(C(=O)O)c2)n1 | – | – | – | – | –
N/C(=N\OC(=O)COc1ccccc1Cl)c1ccccn1 | – | – | – | – | –
COc1ccc(C(=O)CSc2nc3ccccc3n2CC(=O)c2ccccc2)cc1 | – | – | – | 59.0 | –
CC(=O)OCCCN(C)CC/C=C1/c2ccccc2CSc2ccccc21 | – | 74 | – | – | –
COc1ccccc1CN1CCC(CNS(=O)(=O)c2cc(-c3cc(C)no3)ccc2OC)CC1 | – | 93 | – | – | –
Nc1ccc(-c2c3ccc(=O)cc-3oc3cc(O)ccc23)cc1C(=O)O | – | 55 | 212 | 68 | 278
O=C(Nc1ccc(Cl)cc1)N1CCc2ccccc2C1 | – | – | – | – | –
SMILES | CHRM1 PAM | CHRM1 antagonist | TAAR1 ag | TAAR1 antag | CHRM1 agonist
O=S(=O)(NCc1ccccc1)c1cc(Br)ccc1Br | · | · | – | – | ·
OC(CCN1CCCCC1)(c1ccccc1)C1CCCCC1 (stereo unspecified) | · | · | – | – | ·
Cc1ccc(CNc2nc(NCc3ccccc3)nc3ccsc23)c(C)c1 | – | – | – | 54 | –
O=C(NCCCc1ccccc1)C(=O)NCC1OCCN1S(=O)(=O)c1cc(F)ccc1F (stereo unspecified) | – | – | – | – | –
Cc1ncc(CO)c2cc(S(=O)(=O)c3ccc(F)cc3)c(=O)oc12 | – | 23 | – | – | –
CC(N)C(=O)NC(CO)C(O)C(N)C=O (stereo unspecified) | – | – | – | – | –
